From ChEMBL document CHEMBL4033794, “Discovery of Trifluoromethyl Glycol Carbamates as Potent and Selective Covalent Monoacylglycerol Lipase (MAGL) Inhibitors for Treatment of Neuroinflammation” (J Med Chem, 2018)
In brackets after ≈: the same amount, converted by molar mass. Activity calls are given as the source filed them. The rule behind the calls is not given here.

Experiments:
[1] = Ratio of AUClast in C57BL6J mouse brain to plasma at 1 mg/kg, sc measured up to 24 hrs post dose by HPLC-MS/MS analysis; conditions: brain and plasma
[2] = target: T1, Fatty-acid amide hydrolase 1 (Homo sapiens, UniProt O00519); test: Inhibition of recombinant human FAAH using fluorogenic arachidonoyl-AMC as substrate preincubated for 30 mins followed by substrate addition measured after 60 mins by fluorescence based assay
T1 sequence (O00519 whole entry): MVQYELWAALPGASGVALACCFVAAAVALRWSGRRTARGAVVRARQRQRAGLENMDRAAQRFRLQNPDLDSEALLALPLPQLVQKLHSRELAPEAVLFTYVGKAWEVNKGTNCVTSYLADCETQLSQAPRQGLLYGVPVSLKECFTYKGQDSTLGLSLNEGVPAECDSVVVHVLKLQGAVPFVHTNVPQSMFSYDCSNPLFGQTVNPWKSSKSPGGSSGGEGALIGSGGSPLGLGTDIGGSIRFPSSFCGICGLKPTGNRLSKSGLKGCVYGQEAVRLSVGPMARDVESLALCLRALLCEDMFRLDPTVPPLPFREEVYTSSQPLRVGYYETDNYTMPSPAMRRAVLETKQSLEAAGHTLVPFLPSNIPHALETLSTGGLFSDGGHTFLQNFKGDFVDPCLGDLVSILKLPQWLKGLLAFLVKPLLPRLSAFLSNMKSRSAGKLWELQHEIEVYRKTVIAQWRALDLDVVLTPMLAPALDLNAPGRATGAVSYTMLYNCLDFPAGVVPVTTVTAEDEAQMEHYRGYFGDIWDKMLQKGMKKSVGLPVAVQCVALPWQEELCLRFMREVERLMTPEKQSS
Procedure, shortened: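 Human recombinant FAAH (0.0125 U final) in 50 mM Tris pH 9.0, 1 mM EDTA, preincubated 30 min at room temperature with compound (30 μM to 0.3 nM final); arachidonoyl-AMC 5 μM added, 60 min reaction, read Ex/Em 355/460. Inhibition vs no-compound and full-inhibition controls; four-parameter fit; geometric mean of ≥3 experiments.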

[3] = Kinetic solubility of the compound at pH 7.4; format: physicochemical; conditions: buffer, read-out: Kinetic_solubility
[4] = Thermodynamic solubility of the compound at pH 6.5 after 24 hrs; format: physicochemical; conditions: buffer, read-out: Therm_solubility
[5] = Intrinsic clearance in human liver microsomes; format: ADME, microsome; conditions: read-out: CLH
Procedure, shortened: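 Substrate depletion in human liver microsomes; intrinsic clearance scaled to mL/min/kg.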

Cannabinoid receptor 1 [6] = target: T2, Cannabinoid receptor 1 (Homo sapiens, UniProt P21554); test: Agonist activity at human CB1 receptor expressed in CHOK1 cells assessed as […] after 20 mins by HTRF assay; format: functional, cell-based
[7] = Intrinsic clearance in human hepatocytes in presence of CYP inhibitor ABT; format: ADME, cell-based, Hepatocyte; conditions: with ABT (CYP inhibitor), concentration not stated, read-out: CLH
Procedure, shortened: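 Cryopreserved human hepatocyte substrate-depletion assay run with ABT present; scaled intrinsic clearance in mL/min/kg.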

[8] = Plasma clearance in Beagle dog at 1 mg/kg, iv administered via cephalic vein measured up to 24 hrs post dose by HPLC-MS/MS analysis; format: ADME, organism-based, Canis lupus familiaris
Procedure, shortened: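 Fasted male beagles (n = 2), fed ~4 h post-dose, given 1 mg/kg IV bolus via cephalic vein in 3% DMA/10% Solutol HS15/10% Miglyol/77% of 20% SBECD, 0.5 mL/kg. Jugular blood pre-dose and 0.083–24 h; plasma HPLC-MS/MS; non-compartmental analysis.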

[9] = Volume of distribution in Wistar Hannover rat at 1 mg/kg, iv administered as bolus dose via jugular vein cannula measured up to 24 hrs post dose by HPLC-MS/MS analysis; format: ADME, organism-based; conditions: in vivo
Procedure, shortened: (§1)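 Rats (n = 2) given 1 mg/kg IV bolus via jugular vein cannula, solution in 3% DMA/10% Solutol HS15/10% Miglyol/77% of 20% SBECD in water, 1 mL/kg. Carotid cannula blood pre-dose and 0.083–24 h; plasma by HPLC-MS/MS; non-compartmental analysis.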

[10] = Volume of distribution in non-human primate at 1 mg/kg, iv administered via cephalic vein measured up to 24 hrs post dose by HPLC-MS/MS analysis; format: ADME, organism-based, Macaca mulatta; conditions: rhesus monkey, in vivo
Procedure, shortened: (§2)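 Fasted male non-human primates (n = 2), fed ~1 h post-dose; 1 mg/kg IV bolus via saphenous or cephalic vein in 3% DMA/10% Solutol HS15/10% Miglyol/77% of 20% SBECD, 0.5 mL/kg. Femoral blood pre-dose and 0.083–24 h; plasma HPLC-MS/MS; non-compartmental analysis.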

[11] = Half life in Wistar Hannover rat at 1 mg/kg, iv administered as bolus dose via jugular vein cannula measured up to 24 hrs post dose by HPLC-MS/MS analysis; format: ADME, organism-based; conditions: in vivo; procedure, shortened: as §1
[12] = Half life in Beagle dog at 1 mg/kg, iv administered via cephalic vein measured up to 24 hrs post dose by HPLC-MS/MS analysis; format: ADME, organism-based, Canis lupus familiaris; conditions: in vivo
[13] = Half life in non-human primate at 1 mg/kg, iv administered via cephalic vein measured up to 24 hrs post dose by HPLC-MS/MS analysis; format: ADME, organism-based, Macaca mulatta; conditions: rhesus monkey, in vivo; procedure, shortened: as §2
[14] = Unbound fraction in C57BL6J mouse brain at 1 mg/kg, sc measured up to 24 hrs post dose by HPLC-MS/MS analysis; format: ADME, organism-based
CYP3A4 = CYP3A4 (Homo sapiens, UniProt P08684); test: Inhibition of CYP3A4 (unknown origin) at 3 uM; format: ADME
Procedure, shortened: (§3)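 Competitive inhibition screen of CYP3A4, 2D6, 2C9, 2C8 and 1A2 using isoform-relevant probe substrates, compound at 3 μM.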

CYP2D6 = CYP2D6 (Homo sapiens, UniProt P10635); test: Inhibition of CYP2D6 (unknown origin) at 3 uM; format: ADME; procedure, shortened: as §3
CYP2C9 = CYP2C9 (Homo sapiens, UniProt P11712); test: Inhibition of CYP2C9 (unknown origin) at 3 uM; format: ADME; procedure, shortened: as §3
Mus musculus [15] = test: Anti-inflammatory activity in C57BL6J mouse assessed as reduction in LPS-induced TNFalpha levels in brain at 1 mg/kg, sc administered 30 mins after LPS challenge measured at 4 hrs post LPS challenge; format: functional, organism-based
Procedure, shortened: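 LPS 20 mg/kg IP or saline, then 1 mg/kg SC compound or vehicle at 30 min; hemi-brains taken at 4 h, homogenized in PBS with protease inhibitors, spun 100,000 rcf 45 min at 4°C; IL-1β and TNFα measured by Meso Scale electrochemiluminescence panel, with protein measured by BCA.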

Cannabinoid receptor 1 [16] = target: T2, Cannabinoid receptor 1; test: Displacement of [3H]CP55940 from human CB1 receptor expressed in CHOK1 cell membranes at 10 uM after 120 mins by scintillation counting method
[17] = Drug metabolism in human hepatocytes assessed as glucuronide conjugate formation; format: ADME, cell-based, Hepatocyte
Mus musculus [18] = test: Time at which unbound brain concentration stays above in vitro MAGL IC50 in C57BL6J mouse at 1 mg/kg, sc up to 24 hrs post dose
Procedure, shortened: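 Male C57BL6J mice dosed 1 mg/kg SC in DMSO:Cremophor:saline 5:5:90, 10 mL/kg; plasma and brain taken at 0.5, 1, 2, 4, 8, 12, 24 h. Drug measured in plasma and cerebellum; 2-AG and arachidonic acid in brain hemisphere, compared with vehicle-treated mice.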

Mus musculus [19] = species: Mus musculus; conditions: C57BL6J, 1 mg/kg

T2 sequence (P21554 whole entry): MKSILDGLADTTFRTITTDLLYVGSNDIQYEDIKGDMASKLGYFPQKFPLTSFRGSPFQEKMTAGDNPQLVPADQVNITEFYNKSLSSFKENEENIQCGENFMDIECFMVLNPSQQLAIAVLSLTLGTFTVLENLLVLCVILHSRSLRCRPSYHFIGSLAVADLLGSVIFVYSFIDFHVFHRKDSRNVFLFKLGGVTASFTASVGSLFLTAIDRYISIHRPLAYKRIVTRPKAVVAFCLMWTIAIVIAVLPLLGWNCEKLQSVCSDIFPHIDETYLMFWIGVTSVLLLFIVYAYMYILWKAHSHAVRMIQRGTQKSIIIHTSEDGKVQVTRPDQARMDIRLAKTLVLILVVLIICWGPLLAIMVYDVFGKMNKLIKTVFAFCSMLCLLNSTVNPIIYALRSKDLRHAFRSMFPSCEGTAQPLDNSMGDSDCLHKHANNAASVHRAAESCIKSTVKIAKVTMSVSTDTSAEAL
Sequence of CYP2C9 (P11712 whole entry): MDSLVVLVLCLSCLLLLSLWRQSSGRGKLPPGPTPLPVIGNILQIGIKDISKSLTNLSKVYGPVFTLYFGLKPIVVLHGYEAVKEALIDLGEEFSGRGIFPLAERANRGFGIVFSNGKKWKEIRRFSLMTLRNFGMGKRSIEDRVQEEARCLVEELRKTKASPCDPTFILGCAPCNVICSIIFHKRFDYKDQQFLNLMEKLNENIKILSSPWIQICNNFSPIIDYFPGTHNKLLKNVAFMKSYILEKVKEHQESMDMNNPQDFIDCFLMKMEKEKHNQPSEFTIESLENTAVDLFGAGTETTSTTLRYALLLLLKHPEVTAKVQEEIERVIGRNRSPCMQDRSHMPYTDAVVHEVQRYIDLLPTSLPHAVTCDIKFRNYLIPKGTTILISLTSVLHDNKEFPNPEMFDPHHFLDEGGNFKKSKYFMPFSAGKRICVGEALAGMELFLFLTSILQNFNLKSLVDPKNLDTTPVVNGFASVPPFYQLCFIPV
Sequence of CYP2D6 (P10635 whole entry): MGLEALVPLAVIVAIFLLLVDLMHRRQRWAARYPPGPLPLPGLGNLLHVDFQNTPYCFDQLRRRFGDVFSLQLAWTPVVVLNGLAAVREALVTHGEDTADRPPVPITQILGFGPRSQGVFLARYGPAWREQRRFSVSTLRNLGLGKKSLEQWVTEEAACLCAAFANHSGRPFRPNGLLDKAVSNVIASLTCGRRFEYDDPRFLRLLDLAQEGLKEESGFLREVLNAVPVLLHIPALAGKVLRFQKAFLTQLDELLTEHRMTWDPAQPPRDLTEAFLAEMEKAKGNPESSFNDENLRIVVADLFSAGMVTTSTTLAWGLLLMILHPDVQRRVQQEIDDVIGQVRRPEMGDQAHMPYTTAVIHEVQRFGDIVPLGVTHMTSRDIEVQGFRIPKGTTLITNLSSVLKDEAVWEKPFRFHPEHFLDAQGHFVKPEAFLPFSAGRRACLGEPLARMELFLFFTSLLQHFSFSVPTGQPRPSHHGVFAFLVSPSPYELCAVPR
Sequence of CYP3A4 (P08684 whole entry, canonical isoform): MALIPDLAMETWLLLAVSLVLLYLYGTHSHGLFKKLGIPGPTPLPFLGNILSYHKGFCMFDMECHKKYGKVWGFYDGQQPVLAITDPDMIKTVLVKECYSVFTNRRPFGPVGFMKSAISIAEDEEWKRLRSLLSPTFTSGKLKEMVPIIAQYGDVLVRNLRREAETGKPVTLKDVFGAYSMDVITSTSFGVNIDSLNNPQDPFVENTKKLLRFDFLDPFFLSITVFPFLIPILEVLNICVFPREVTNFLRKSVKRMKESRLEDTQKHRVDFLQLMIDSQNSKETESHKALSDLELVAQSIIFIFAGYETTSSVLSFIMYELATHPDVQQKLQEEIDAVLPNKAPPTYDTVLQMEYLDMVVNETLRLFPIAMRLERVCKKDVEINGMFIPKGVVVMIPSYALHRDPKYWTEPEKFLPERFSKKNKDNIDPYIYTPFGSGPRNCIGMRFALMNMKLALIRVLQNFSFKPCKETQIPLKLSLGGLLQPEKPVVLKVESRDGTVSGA

Compound: O=C(O[C@H](CO)C(F)(F)F)N1C[C@@H]2[C@H](C1)[C@H]2c1ccn(-c2ccc(F)cc2)n1
- Kp at 24 h [1]: 2.4
- IC50 [2]: 3100 nM
- solubility kinetic [3]: 115 µM (≈ 45.9 µg/mL)
- solubility thermodynamic at 24 h [4]: 25 µM (≈ 9.98 µg/mL)
- CLint scaled [5]: < 8 mL/min/kg
- EC50 (Cannabinoid receptor 1 [6]): 1500 nM
- CLint scaled [7]: 37 mL/min/kg
- clearance [8]: 21 mL/min/kg
- Vd [9]: 3.1 L/kg
- Vd [10]: 1.5 L/kg
- half-life [11]: 1.3 h
- half-life [12]: 1.7 h
- half-life [13]: 1.7 h
- fraction unbound at 24 h [14]: 0.00775
- inhibition at 3 µM (CYP3A4): < 10%
- inhibition at 3 µM (CYP2D6): < 10%
- inhibition at 3 µM (CYP2C9): < 10%
- Activity (Mus musculus [15]): Active
- inhibition (Cannabinoid receptor 1 [16]): inactive
- Drug metabolism [17]: Metabolite_Detected
- Time (Mus musculus [18]): 2 h
- inhibition (Mus musculus [19]): Active
